Reference: ChEMBL document CHEMBL1926588, “Sulfur and selenium derivatives of quinazoline and pyrido[2,3-d]pyrimidine: synthesis and study of their potential cytotoxic activity in vitro” (Eur J Med Chem, 2012)

Experiments:
[1] = Cytotoxicity against human BEAS2B cells after 72 hrs by MTT assay; assay type: cell-based, BEAS-2B; conditions: for GI50 at 72 h: BEAS2B cells; for LC50 / TGI: beas-2b, 72 h
Summary of the method: (§1)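 MTT read-out after 72 h exposure at 37 °C in humidified 5% CO2, with five concentrations between 0.01 and 100. GI50 is 50% growth reduction versus untreated controls, TGI is complete growth inhibition, and LC50 is the concentration killing 50% of cells. Minimum three independent experiments.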

[2] = Cytotoxicity against human HTB-54 cells after 72 hrs by MTT assay; assay type: functional; conditions: HTB-54, 72 h; for CC50: read-out: LC50 (the source's name); summary of the method: as §1
[3] = Cytotoxicity against human 184B5 cells after 72 hrs by MTT assay; assay type: cell-based; conditions: for GI50 at 72 h: 184B5 cells; for LC50 / TGI: 184b5, 72 h; summary of the method: as §1
MCF7 = test: Cytotoxicity against human MCF7 cells after 72 hrs by MTT assay; assay type: functional; conditions: MCF7, 72 h; summary of the method: as §1
CCRF-CEM = test: Cytotoxicity against human CCRF-CEM cells after 72 hrs by MTT assay; assay type: functional; conditions: for CC50: read-out: LC50 (the source's name); summary of the method: as §1
HT-29 = test: Cytotoxicity against human HT-29 cells after 72 hrs by MTT assay; assay type: functional; conditions: HT-29, 72 h; for CC50: read-out: LC50 (the source's name); summary of the method: as §1

Q: Which results are given for `CCCCC[Se]c1nc([Se]CCCCC)c2cccnc2n1`?
A: GI50 at 72 h [1]: > 100 µM; LC50 [1]: > 100 µM; TGI [1]: > 100 µM; GI50 [2]: 15.2 µM; TGI [2]: 60.5 µM; CC50 [2]: > 100 µM; GI50 at 72 h [3]: 52.8 µM; LC50 [3]: > 100 µM; TGI [3]: > 100 µM; GI50 (MCF7): 40.8 µM; LC50 (MCF7): 94.6 µM; TGI (MCF7): 67.7 µM; GI50 (CCRF-CEM): > 100 µM; TGI (CCRF-CEM): > 100 µM; CC50 (CCRF-CEM): > 100 µM; GI50 (HT-29): > 100 µM; TGI (HT-29): > 100 µM; CC50 (HT-29): > 100 µM

Q: Which GI50 at 72 h [1] does the source give for `CCCCC[Se]c1nc(NCc2ccc(SC)cc2)c2ccccc2n1` here?
A: 34.7 µM

Q: And the LC50 [1]?
A: > 100 µM

Q: What about the TGI [1] of the same compound?
A: 88.21 µM

Q: And the GI50 [2]?
A: 40.4 µM

Q: What about the TGI [2] of the same compound?
A: 81.3 µM

Q: What about the CC50 [2] of the same compound?
A: > 100 µM

Q: And the GI50 at 72 h [3]?
A: 57.4 µM

Q: What about the LC50 [3] of the same compound?
A: > 100 µM

Q: And the TGI [3]?
A: > 100 µM

Q: And the GI50 (MCF7)?
A: 34.7 µM

Q: What about the LC50 (MCF7) of the same compound?
A: 95.3 µM

Q: And the TGI (MCF7)?
A: 65 µM

Q: And the GI50 (CCRF-CEM)?
A: 35 µM

Q: What about the TGI (CCRF-CEM) of the same compound?
A: 83.9 µM

Q: And the CC50 (CCRF-CEM)?
A: > 100 µM

Q: What about the GI50 (HT-29) of the same compound?
A: 83.6 µM

Q: What about the TGI (HT-29) of the same compound?
A: > 100 µM

Q: And the CC50 (HT-29)?
A: > 100 µM

Q: With `CSc1nc(Nc2ccccc2)c2ccccc2n1` as the compound, how does the GI50 at 72 h [1] read?
A: 54.8 µM

Q: And the LC50 [1]?
A: > 100 µM

Q: What about the TGI [1] of the same compound?
A: > 100 µM

Q: And the GI50 [2]?
A: 55.8 µM

Q: What about the TGI [2] of the same compound?
A: > 100 µM

Q: And the CC50 [2]?
A: > 100 µM

Q: And the GI50 at 72 h [3]?
A: > 100 µM

Q: What about the LC50 [3] of the same compound?
A: > 100 µM

Q: What about the TGI [3] of the same compound?
A: > 100 µM

Q: What about the GI50 (MCF7) of the same compound?
A: 78.4 µM

Q: What about the LC50 (MCF7) of the same compound?
A: > 100 µM

Q: What about the TGI (MCF7) of the same compound?
A: > 100 µM

Q: And the GI50 (CCRF-CEM)?
A: 74.6 µM

Q: What about the TGI (CCRF-CEM) of the same compound?
A: > 100 µM

Q: What about the CC50 (CCRF-CEM) of the same compound?
A: > 100 µM

Q: And the GI50 (HT-29)?
A: 65.8 µM

Q: What about the TGI (HT-29) of the same compound?
A: > 100 µM

Q: And the CC50 (HT-29)?
A: > 100 µM

Q: Which results are given for `C[Se]c1nc(NCc2ccccc2)c2ccccc2n1`?
A: GI50 at 72 h [1]: 0.57 µM; LC50 [1]: 78.3 µM; TGI [1]: 36.96 µM; GI50 [2]: 74.6 µM; TGI [2]: > 100 µM; CC50 [2]: > 100 µM; GI50 at 72 h [3]: 3.72 µM; LC50 [3]: 73.66 µM; TGI [3]: 12.41 µM; GI50 (MCF7): 15.8 µM; LC50 (MCF7): > 100 µM; TGI (MCF7): 67 µM; GI50 (CCRF-CEM): 39.8 µM; TGI (CCRF-CEM): 61.6 µM; CC50 (CCRF-CEM): 83.5 µM; GI50 (HT-29): 42.8 µM; TGI (HT-29): 81 µM; CC50 (HT-29): > 100 µM

Q: With `CSc1nc(NCCc2ccccc2)c2ccccc2n1` as the compound, how does the GI50 at 72 h [1] read?
A: 41.9 µM

Q: What about the LC50 [1] of the same compound?
A: > 100 µM

Q: What about the TGI [1] of the same compound?
A: 94.8 µM

Q: And the GI50 [2]?
A: 50.6 µM

Q: And the TGI [2]?
A: > 100 µM

Q: And the CC50 [2]?
A: > 100 µM

Q: What about the GI50 at 72 h [3] of the same compound?
A: 8.3 µM

Q: And the LC50 [3]?
A: 88.58 µM

Q: And the TGI [3]?
A: 46.88 µM

Q: What about the GI50 (MCF7) of the same compound?
A: 80.3 µM

Q: What about the LC50 (MCF7) of the same compound?
A: > 100 µM

Q: And the TGI (MCF7)?
A: > 100 µM

Q: And the GI50 (CCRF-CEM)?
A: 32.9 µM

Q: What about the TGI (CCRF-CEM) of the same compound?
A: 72.8 µM

Q: And the CC50 (CCRF-CEM)?
A: > 100 µM

Q: What about the GI50 (HT-29) of the same compound?
A: 29.2 µM

Q: What about the TGI (HT-29) of the same compound?
A: 87.4 µM

Q: And the CC50 (HT-29)?
A: > 100 µM

Q: For `[SeH]c1nc(NCc2ccccc2)c2ccccc2n1`, which GI50 at 72 h [1] is on record?
A: 3.54 µM

Q: And the LC50 [1]?
A: > 100 µM

Q: And the TGI [1]?
A: > 100 µM

Q: And the GI50 [2]?
A: 31.2 µM

Q: What about the TGI [2] of the same compound?
A: > 100 µM

Q: And the CC50 [2]?
A: > 100 µM

Q: What about the GI50 at 72 h [3] of the same compound?
A: 20.8 µM

Q: And the LC50 [3]?
A: > 100 µM

Q: And the TGI [3]?
A: 63.63 µM

Q: And the GI50 (MCF7)?
A: > 100 µM

Q: And the LC50 (MCF7)?
A: > 100 µM

Q: And the TGI (MCF7)?
A: > 100 µM

Q: What about the GI50 (CCRF-CEM) of the same compound?
A: > 100 µM

Q: What about the TGI (CCRF-CEM) of the same compound?
A: > 100 µM

Q: What about the CC50 (CCRF-CEM) of the same compound?
A: > 100 µM

Q: What about the GI50 (HT-29) of the same compound?
A: 62.2 µM

Q: What about the TGI (HT-29) of the same compound?
A: > 100 µM

Q: What about the CC50 (HT-29) of the same compound?
A: > 100 µM

Q: For `Nc1nc([SeH])nc2ccccc12`, which GI50 at 72 h [1] is on record?
A: 0.08 µM

Q: What about the LC50 [1] of the same compound?
A: > 100 µM

Q: And the TGI [1]?
A: > 100 µM

Q: And the GI50 [2]?
A: 0.04 µM

Q: What about the TGI [2] of the same compound?
A: 3.63 µM

Q: And the CC50 [2]?
A: > 100 µM

Q: What about the GI50 at 72 h [3] of the same compound?
A: 0.69 µM

Q: What about the LC50 [3] of the same compound?
A: 80.37 µM

Q: What about the TGI [3] of the same compound?
A: 36.65 µM

Q: And the GI50 (MCF7)?
A: 0.15 µM

Q: What about the LC50 (MCF7) of the same compound?
A: > 100 µM

Q: What about the TGI (MCF7) of the same compound?
A: > 100 µM

Q: And the GI50 (CCRF-CEM)?
A: 25.7 µM

Q: And the TGI (CCRF-CEM)?
A: 52.4 µM

Q: What about the CC50 (CCRF-CEM) of the same compound?
A: 79.1 µM

Q: And the GI50 (HT-29)?
A: 52.2 µM

Q: What about the TGI (HT-29) of the same compound?
A: > 100 µM

Q: And the CC50 (HT-29)?
A: > 100 µM
